Measured values taken from ChEMBL document CHEMBL2169868, “Flavone-based novel antidiabetic and antidyslipidemic agents” (J Med Chem, 2012).
Calls of active or inactive are those of the source. The rule behind the calls is not given here.

Tests used:
Syrian golden hamster [1] = experiment: Antidyslipidemic activity in high fructose and high-fat diet fed dyslipidemic Syrian golden hamster model assessed as reduction in body weight at 25 mg/kg/day for 7 days; format: functional, Mesocricetus auratus; design: scale not given: the % may be the effect or the level left
Summary of the method: (§1)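 Syrian golden hamsters fed high-fructose high-fat diet; oral dosing in 1% gum acacia at 10, 30, 100 mg/kg (or 25 mg/kg) for 7 days, sham control given vehicle; plasma TG, cholesterol, LDL-C, HDL-C, glycerol and NEFA (kits), lipoprotein lipase activity and body weight; % change versus HFD control, six hamsters per group.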

Syrian golden hamster [2] = experiment: Antidyslipidemic activity in high fructose and high-fat diet fed dyslipidemic Syrian golden hamster model assessed as increase in HDL-cholesterol level at 25 mg/kg/day for 7 days; format: functional, Mesocricetus auratus
Syrian golden hamster [3] = experiment: Antidyslipidemic activity in high fructose and high-fat diet fed dyslipidemic Syrian golden hamster model assessed as reduction in LDL-cholesterol level at 25 mg/kg/day for 7 days; format: functional, Mesocricetus auratus; design: scale not given: the % may be the effect or the level left; summary of the method: as §1
Syrian golden hamster [4] = experiment: Antidyslipidemic activity in high fructose and high-fat diet fed dyslipidemic Syrian golden hamster model assessed as reduction in cholesterol level at 25 mg/kg/day for 7 days; format: functional, Mesocricetus auratus; design: scale not given: the % may be the effect or the level left
Syrian golden hamster [5] = experiment: Antidyslipidemic activity in high fructose and high-fat diet fed dyslipidemic Syrian golden hamster model assessed as reduction in triglyceride level at 25 mg/kg/day for 7 days; format: functional, Mesocricetus auratus; design: scale not given: the % may be the effect or the level left
Summary of the method: (§2)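 HFD-fed Syrian golden hamsters, six per group, fed a high-fructose diet. Oral dosing in 1% gum acacia for 7 days. Sham group received vehicle. Plasma TG was measured and body weight tracked. Results given as % change versus HFD control.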

Mus musculus [6] = experiment: Reduction in body weight in diabetic C57BL/KsJ db/db mouse model in hyperglycemia at 25 mg/kg, po qd for 10 days relative to untreated control; format: functional
Summary of the method: (§3)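 db/db mice (C57BL/KsJ, 12−18 weeks, 40−50 g, glucose 200−350 mg/dL), housed at 23 ± 2.0 °C on a 12 h light cycle. Oral dosing daily for 10 days. Blood glucose checked each morning through day 9. Body weight recorded daily from day 1 to day 10. Mean % change versus vehicle, 5 mice per group; Student t test.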

Mus musculus [7] = experiment: Antihyperglycemic activity in diabetic C57BL/KsJ db/db mouse model assessed as reduction in plasma insulin level in hyperglycemia at 25 mg/kg, po qd for 10 days; format: functional; design: scale not given: the % may be the effect or the level left
Summary of the method: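 db/db mice dosed orally every day for 10 days. On day 11, retro-orbital blood was drawn and plasma insulin measured. Mean % change versus vehicle-treated control, 5 mice per group; Student t test.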

Mus musculus [8] = experiment: Antidyslipidemic activity in diabetic C57BL/KsJ db/db mouse model assessed as increase in plasma HDL-C/cholesterol ratio at 25 mg/kg, po qd for 10 days; format: functional
Summary of the method: (§4)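 db/db mice (blood glucose 200−350, TG 170−250, cholesterol 170−250, HDL-C 32−40 mg/dL) dosed orally at 25 mg/kg daily for 10 days; retro-orbital blood taken on day 11 for plasma TG, cholesterol and HDL-C (and HDL-C/CHOL ratio); mean % change versus vehicle control, 5 mice per group; Student t test.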

Mus musculus [9] = experiment: Antidyslipidemic activity in diabetic C57BL/KsJ db/db mouse model assessed as reduction in plasma cholesterol level at 25 mg/kg, po qd for 10 days; format: functional; design: scale not given: the % may be the effect or the level left; summary of the method: as §4
Mus musculus [10] = experiment: Antidyslipidemic activity in diabetic C57BL/KsJ db/db mouse model assessed as increase in plasma HDL-cholesterol level at 25 mg/kg, po qd for 10 days; format: functional; summary of the method: as §4
Mus musculus [11] = experiment: Antidyslipidemic activity in diabetic C57BL/KsJ db/db mouse model assessed as reduction in plasma triglyceride level at 25 mg/kg, po qd for 10 days; format: functional; design: scale not given: the % may be the effect or the level left; summary of the method: as §4
Mus musculus [12] = experiment: Antihyperglycemic activity in diabetic C57BL/KsJ db/db mouse model assessed as improvement in glucose tolerance in hyperglycemia at 25 mg/kg, po qd for 10 days; format: functional
Summary of the method: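 Male/female C57BL/KsJ db/db mice, 12−18 weeks, 40−50 g, selected for glucose 200−350 mg/dL. Oral dosing daily for 10 days. OGTT on day 10 after an overnight fast: compound at −30 min, then 3 g/kg oral glucose at 0 min. Glucose read at 30, 60, 90 and 120 min. AUC taken versus vehicle, 5 mice per group.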

Mus musculus [13] = experiment: Antihyperglycemic activity in diabetic C57BL/KsJ db/db mouse model assessed as reduction in hyperglycemia at 25 mg/kg, po qd for 10 days; format: functional; design: scale not given: the % may be the effect or the level left; summary of the method: as §3
Syrian golden hamster [14] = experiment: Reduction in body weight in high fructose and high-fat diet fed dyslipidemic Syrian golden hamster model at 30 mg/kg/day, po for 7 days; format: functional, Mesocricetus auratus; design: scale not given: the % may be the effect or the level left; summary of the method: as §2
Syrian golden hamster [15] = experiment: Antidyslipidemic activity in high fructose and high-fat diet fed dyslipidemic Syrian golden hamster model assessed as increase in lipoprotein lipase level at 30 mg/kg/day, po for 7 day, po; format: functional, Mesocricetus auratus; summary of the method: as §1
Syrian golden hamster [16] = experiment: Antidyslipidemic activity in high fructose and high-fat diet fed dyslipidemic Syrian golden hamster model assessed as increase in HDL-cholesterol level at 30 mg/kg/day, po for 7 day, po; format: functional, Mesocricetus auratus; summary of the method: as §1
Syrian golden hamster [17] = experiment: Antidyslipidemic activity in high fructose and high-fat diet fed dyslipidemic Syrian golden hamster model assessed as reduction in NEFA level at 30 mg/kg/day, po for 7 day, po; format: functional, Mesocricetus auratus; design: scale not given: the % may be the effect or the level left; summary of the method: as §1
Syrian golden hamster [18] = experiment: Antidyslipidemic activity in high fructose and high-fat diet fed dyslipidemic Syrian golden hamster model assessed as reduction in glycerol level at 30 mg/kg/day, po for 7 day, po; format: functional, Mesocricetus auratus; design: scale not given: the % may be the effect or the level left; summary of the method: as §1
Syrian golden hamster [19] = experiment: Antidyslipidemic activity in high fructose and high-fat diet fed dyslipidemic Syrian golden hamster model assessed as reduction in LDL-cholesterol level at 30 mg/kg/day, po for 7 day, po; format: functional, Mesocricetus auratus; design: scale not given: the % may be the effect or the level left; summary of the method: as §1
Syrian golden hamster [20] = experiment: Antidyslipidemic activity in high fructose and high-fat diet fed dyslipidemic Syrian golden hamster model assessed as reduction in triglyceride level at 30 mg/kg/day, po for 7 day, po; format: functional, Mesocricetus auratus; design: scale not given: the % may be the effect or the level left; summary of the method: as §2
Syrian golden hamster [21] = experiment: Antidyslipidemic activity in high fructose and high-fat diet fed dyslipidemic Syrian golden hamster model assessed as reduction in body weight at 100 mg/kg/day for 7 days; format: functional, organism-based; conditions: Mesocricetus auratus; summary of the method: as §1
Syrian golden hamster [22] = experiment: Antidyslipidemic activity in high fructose and high-fat diet fed dyslipidemic Syrian golden hamster model assessed as reduction in LDL-cholesterol level at 100 mg/kg/day for 7 days; format: functional, Mesocricetus auratus; design: scale not given: the % may be the effect or the level left; summary of the method: as §1
Syrian golden hamster [23] = experiment: Antidyslipidemic activity in high fructose and high-fat diet fed dyslipidemic Syrian golden hamster model assessed as reduction in triglyceride level at 100 mg/kg/day for 7 days; format: functional, Mesocricetus auratus; design: scale not given: the % may be the effect or the level left; summary of the method: as §1
Rattus norvegicus [24] = experiment: Antihyperlipidemic activity in Triton-induced dyslipidemic Wistar rat model assessed as reduction in phospholipid level at 100 mg/kg, po; format: functional; design: scale not given: the % may be the effect or the level left
Summary of the method: (§5)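 Male Wistar rats, 8−10 weeks, about 160 g, fed normal pellet diet. Triton X-100 given at 400 mg/kg ip; compound given orally in 1% gum acacia. Retro-orbital blood taken 18 h after Triton and serum separated at 1500g for 10 min. TG and cholesterol measured by kit. Mean % change versus dyslipidemic control, 5 animals.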

Rattus norvegicus [25] = experiment: Antihyperlipidemic activity in Triton-induced dyslipidemic Wistar rat model assessed as reduction in cholesterol level at 100 mg/kg, po; format: functional; design: scale not given: the % may be the effect or the level left; summary of the method: as §5
Rattus norvegicus [26] = experiment: Antihyperlipidemic activity in Triton-induced dyslipidemic Wistar rat model assessed as reduction in triglyceride level at 100 mg/kg, po; format: functional; design: scale not given: the % may be the effect or the level left; summary of the method: as §5
Rattus norvegicus [27] = experiment: Antidiabetic activity in sucrose loaded Wistar rat model assessed as reduction in glucose levels at 100 mg/kg, po; format: functional; design: scale not given: the % may be the effect or the level left
Rattus norvegicus [28] = experiment: Antidiabetic activity in sucrose challenged streptozotocin-induced diabetic Sprague-Dawley rat model assessed as reduction in glucose levels at 100 mg/kg, po measured after 5 hrs; format: functional; design: scale not given: the % may be the effect or the level left
Rattus norvegicus [29] = experiment: Antidiabetic activity in sucrose challenged streptozotocin-induced diabetic Sprague-Dawley rat model assessed as reduction in glucose levels at 100 mg/kg, po measured after 24 hrs; format: functional

## CC(C)(C)NC[C@@H](O)COc1ccc2c(=O)cc(-c3cc(OCc4ccccc4)cc(OCc4ccccc4)c3)oc2c1
Syrian golden hamster [1]
  Activity: 3.73%
Syrian golden hamster [2]
  Activity: 7.08%
Syrian golden hamster [3]
  Activity: 9.78%
Syrian golden hamster [4]
  Activity: 5.52%
Syrian golden hamster [5]
  Activity: 8.4%
Mus musculus [6]
  Activity: inactive
Mus musculus [7]
  Activity: 18%
Mus musculus [8]
  Percent increase in HDL-C/cholesterol ratio vs vehicle: 28.8
Mus musculus [9]
  Activity: 15.9%
Mus musculus [10]
  Activity: 8.3%
Mus musculus [11]
  Activity: 14.1%
Mus musculus [12]
  Activity: 33.3%
Mus musculus [13]
  Activity: 34.1%

## CC(C)OC(=O)C(C)(C)Oc1ccc(C(=O)c2ccc(Cl)cc2)cc1 [FENOFIBRATE]
Syrian golden hamster [14]
  Activity: 10.2%
Syrian golden hamster [15]
  Activity: 24.7%
Syrian golden hamster [16]
  Activity: 9.68%
Syrian golden hamster [17]
  Activity: 22.2%
Syrian golden hamster [18]
  Activity: 22.1%
Syrian golden hamster [19]
  Activity: 32.3%
Syrian golden hamster [20]
  Activity: 30.2%
Syrian golden hamster [1]
  Activity: 6.78%
Syrian golden hamster [3]
  Activity: 26.8%
Syrian golden hamster [5]
  Activity: 25.5%
Syrian golden hamster [21]
  Activity: Active
Syrian golden hamster [22]
  Activity: 56.3%
Syrian golden hamster [23]
  Activity: 53.4%
Rattus norvegicus [24]
  Activity: 30.3%
Rattus norvegicus [25]
  Activity: 18.9%
Rattus norvegicus [26]
  Activity: 32.9%
Rattus norvegicus [27]
  Activity: 6.43%
Rattus norvegicus [28]
  Activity: 1.47%
Rattus norvegicus [29]
  Activity: inactive
